Assay outcomes: PubChem, Johns Hopkins Ion Channel Center
TRPC6 inh = mouse TRPC6 channel inhibitors, primary screen, cell-based, HEK293, membrane potential dye; Short transient receptor potential channel 6 (Mus musculus), Q61143; ACh-evoked depolarization; hits give low values; B-score at 10 µM; 1.1% of 310,000 active;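 active = B-score under library mean minus 3 SD, initial fluorescence not abnormally high, positive integrated signal ratio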;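 note: B-score derived from integrated fluorescence ratio over the kinetic read; more negative B-score means stronger inhibition of depolarization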
TRPC4 potent = positive allosteric modulators of TRPC4, primary screen, cell-based, mouse TRPC4beta, HEK293 mu-opioid, Fluo-4 calcium | B-score at 10 µM | 0.42% of 310,000 active | DAMGO EC20, Fluo-4 Ca2+ flux; hits give high values | Short transient receptor potential channel 4 (Mus musculus), Q9QUQ5;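 active = B-score of calcium response area above 5 SD of library B-scores, with initial fluorescence ratio within 5 SD of library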;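 note: B-score of integrated fluorescence ratio over time as area under calcium response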
Target sequence (Q9QUQ5 whole entry, looked up): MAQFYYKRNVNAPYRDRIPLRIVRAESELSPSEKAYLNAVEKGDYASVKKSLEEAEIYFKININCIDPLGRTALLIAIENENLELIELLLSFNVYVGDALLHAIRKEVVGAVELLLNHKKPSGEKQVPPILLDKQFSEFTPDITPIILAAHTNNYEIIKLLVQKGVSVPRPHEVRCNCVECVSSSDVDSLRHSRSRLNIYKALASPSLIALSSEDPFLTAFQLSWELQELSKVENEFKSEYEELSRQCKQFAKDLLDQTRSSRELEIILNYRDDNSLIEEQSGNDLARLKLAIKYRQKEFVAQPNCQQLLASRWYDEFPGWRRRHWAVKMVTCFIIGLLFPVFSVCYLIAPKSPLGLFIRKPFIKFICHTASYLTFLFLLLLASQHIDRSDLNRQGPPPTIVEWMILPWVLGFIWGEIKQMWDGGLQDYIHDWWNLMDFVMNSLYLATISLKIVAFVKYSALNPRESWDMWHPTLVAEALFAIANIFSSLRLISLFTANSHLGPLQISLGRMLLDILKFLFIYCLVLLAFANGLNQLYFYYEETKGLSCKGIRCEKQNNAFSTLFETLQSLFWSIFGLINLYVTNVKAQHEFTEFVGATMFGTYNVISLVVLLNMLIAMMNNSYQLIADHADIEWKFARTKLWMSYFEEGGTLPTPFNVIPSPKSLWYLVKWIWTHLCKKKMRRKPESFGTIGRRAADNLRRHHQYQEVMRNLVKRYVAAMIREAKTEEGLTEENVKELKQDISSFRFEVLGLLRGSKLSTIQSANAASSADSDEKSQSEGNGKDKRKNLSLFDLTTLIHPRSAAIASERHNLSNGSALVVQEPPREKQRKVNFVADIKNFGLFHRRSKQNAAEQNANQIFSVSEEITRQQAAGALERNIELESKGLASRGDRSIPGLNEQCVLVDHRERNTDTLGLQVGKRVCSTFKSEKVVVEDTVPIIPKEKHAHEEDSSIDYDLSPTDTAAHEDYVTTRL
TRPC4 block = inhibitors of mouse TRPC4 channel, primary screen, Fluo4 calcium, HEK293 TRPC4beta/mu-opioid cells; Short transient receptor potential channel 4 (Mus musculus), Q9QUQ5; DAMGO-evoked Fluo4 calcium flux; hits give low values; B-score at 10 µM; 0.39% of 300,000 active;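 active = B-score over 3 SD under the library average, no early fluorescence shift, positive overall ratio signal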
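Material: HEK293 cells with stable TRPC4beta plus mu-opioid receptor expression; probe or stimulus: DAMGO in two steps, submaximal then maximal; technique: Fluo4 calcium fluorescence by kinetic imaging, 5 s 1 Hz baseline; measure: integrated fluorescence ratio relative to baseline, converted to per-well B score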
TRPC4 act = activators of mouse TRPC4 channel, primary screen, Fluo4 calcium, HEK293 TRPC4beta/mu-opioid cells | Fluo4 calcium fluorescence; hits give high values | Short transient receptor potential channel 4 (Mus musculus), Q9QUQ5 | 0.49% of 310,000 active | B-score at 10 µM;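 active = B-score above 5 SD of library B-scores, and initial fluorescence ratio not above library mean plus 5 SD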;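 note: positive B-score marks a calcium rise read as TRPC4 activation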
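Material: HEK293 stable line with TRPC4beta plus mu-opioid receptor; technique: Fluo4 calcium-sensitive dye fluorescence, kinetic, 1 Hz baseline; timing: Fluo4 dye loading 45 min at room temperature, 110 s recording; controls: assay buffer as low control, maximal DAMGO as high control; read-out: integrated baseline-normalised fluorescence ratio, converted to per-well B score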
TRPC6 activator = mouse TRPC6 channel activators, primary screen, cell-based, HEK293, membrane potential dye | HEK293-TRPC6 membrane potential dye fluorescence; hits give high values | AID 2550, 2010 | 0.13% of 310,000 active | B-score at 10 µM;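 active = B-score of the integrated fluorescence ratio above library mean plus 3 SD, and starting fluorescence ratio within library mean plus 5 SD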;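 note: higher score means more depolarization so channel activation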
TRPC4 sel inh 2 = second selectivity test of TRPC6 inhibitors: effect on mouse TRPC4; shares compounds with TRPC6 inh; HEK293 TRPC4/MOR, membrane potential dye fluorescence; channel activated by saturating DAMGO dose; inhibition, % at 10 µM; 42% of 920 active;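 active = compounds whose fluorescence signal differed from control wells by over 3 SD, either direction, in both duplicate plates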
TRPC4 spec = mouse TRPC4 modulation by TRPC6 hits, confirmation, selectivity assay for TRPC6 inhibitor project, cell-based, HEK293 TRPC4/mu-opioid, membrane potential dye. shares compounds with TRPC6 inh. membrane potential fluorescence. activity change, negative = inhibition, % at 10 µM. 61% of 920 active;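 active = rise or fall in signal beyond 3 SD of buffer-only wells in both replicate plates, either sign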;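 note: integrated kinetic ratio of fluorescence range over baseline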
HEK293 MPD ctr 2-1 = nonspecific membrane potential effects, parental HEK293, confirmation, counter-screen for TRPC6 inhibitor project, cell-based, second counter screen. 31% of 920 active. parental HEK293 membrane potential dye fluorescence; maximal acetylcholine challenge after compound addition. signal change vs control, % at 10 µM. shares compounds with TRPC6 inh;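 active = membrane potential signal moving either way by over 3 SD of the maximum-effect control, in both duplicate plates, meaning non-specific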
HEK293 MPD ctr-1 = membrane potential modulation in parental HEK293, confirmation, counter-screen for TRPC6 inhibitor project, cell-based; shares compounds with TRPC6 inh; parental HEK293 membrane potential dye fluorescence; membrane potential signal change, % at 10 µM; 60% of 920 active; AID 2780, 2010;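 active = membrane potential signal shifting up or down by more than 3 SD of buffer-only wells, on both duplicate plates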
HEK293 MPD ctr-2 = parental HEK293 membrane potential modulation, confirmation, counter-screen for TRPC6 modulator project, cell-based. 51% of 2,400 active. membrane potential dye fluorescence. membrane potential signal change, % at 10 µM. AID 488924, 2010. shares compounds with TRPC6 inh;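 active = membrane potential signal moves up or down beyond 5 SD from buffer-only wells, on both duplicate plates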
HEK293 MPD ctr 2-2 = second check of TRPC6 modulator effects in parental HEK293 cells. inhibition, % at 10 µM. shares compounds with TRPC6 inh. membrane potential dye fluorescence; after compound, maximal acetylcholine stimulation. 14% of 2,400 active;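 active = membrane potential signal drops by more than 5 SD from the mean control signal, in both duplicate plates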;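 note: plate controls were acetylcholine ECmax control wells for no effect and buffer only wells for full effect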
TRPC4 ctr mod = TRPC4 modulation by TRPC6 hit compounds, confirmation, selectivity assay for TRPC6 modulator project, cell-based, HEK293 TRPC4/mu-opioid, membrane potential dye, mouse; shares compounds with TRPC6 inh; membrane potential fluorescence; percent change from control (negative = decrease, positive = increase), % at 10 µM; 69% of 2,400 active;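 active = membrane potential signal moved up or down beyond 5 SD of buffer control wells, in both duplicate plates, actives on both sides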;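 note: plate controls were assay buffer wells for no effect and DAMGO maximal-effect wells for full effect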
TRPC4/MOR inh 2 = mouse TRPC4 off-target activity of TRPC6 modulators, second screen; shares compounds with TRPC6 inh; HEK293 TRPC4/mu-opioid, membrane potential dye fluorescence; stimulated with maximal-effect DAMGO; inhibition, % at 10 µM; 55% of 2,400 active; AID 488928;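 active = drop in membrane potential signal beyond 5 SD of the control wells in both duplicate plates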;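 note: TRPC4 counter screen for TRPC6 hits run under conditions tuned for TRPC6 not TRPC4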
TRPC6 block conf = mouse TRPC6 channel inhibitors, confirmation, HEK293 cells, membrane potential dye, duplicate. shares compounds with TRPC6 inh. ACh-evoked depolarization. inhibition, % at 10 µM. 43% of 3,300 active. AID 488960, 2010;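 active = fluorescence ratio falls more than 5 SD below the full-stimulation control mean, in both duplicate runs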;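 note: integrated fluorescence ratio of peak minus minimum over baseline after agonist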
TRPC6 act conf = mouse TRPC6 channel activators, confirmation, HEK293 cells, membrane potential dye, duplicate; AID 488961, 2010; HEK293-TRPC6 membrane potential dye fluorescence, FDSS; activation, % at 10 µM; 11% of 2,800 active; shares compounds with TRPC6 inh;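 active = ratio signal rise beyond 5 SD above unstimulated control wells' mean, seen in both duplicate runs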;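 note: plate controls were buffer EC0 wells for no effect and acetylcholine ECmax response for full effect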
An asterisk follows results filed as active; i = inactive; x = no result shown. Sampled rows, rich in hits. Any-hit rate of the full collection: about 2.3%.

SMILES	TRPC6 inh	TRPC4 potent	TRPC4 block	TRPC4 act	TRPC6 activator	HEK293 MPD ctr-2	HEK293 MPD ctr 2-2	TRPC4 ctr mod	TRPC4/MOR inh 2	TRPC6 block conf	TRPC6 act conf	others
CCCCCCC(=O)N1CCC(c2nc3c(nnn3Cc3ccccc3Cl)c(=O)[nH]2)CC1	-10.7*	i	i	i	14.3*	131.0%*	i	22.5%*	i	73.5%*	127.0%*
CCOc1cc(S(=O)(=O)N2CCN(C(=O)c3ccco3)CC2)ccc1F	-5.7*	22*	i	i	i	i	i	42.0%*	i	37.5%*	x
Cc1ccccc1C(OCCN(C)C)c1ccccc1 (stereo not given)	-5.01*	i	i	i	i	193.0%*	i	32.5%*	i	57.5%*	x
CC(NC(=O)c1c(O)c2ccccc2[nH]c1=O)c1ccccc1 (stereo not given)	i	i	i	i	i	x	x	x	x	x	x
CSc1c(CC(=O)Nc2ccccc2C(F)(F)F)n(Cc2ccccc2)c2ccccc12	i	i	i	i	i	x	x	x	x	x	x
CC(/C=C/c1cccc([N+](=O)[O-])c1)=N/NC(=O)c1cccnc1	-5.86*	i	i	i	i	i	i	i	i	i	i
COc1ccc(Cl)cc1-n1c(C)ccc1C	i	i	i	i	i	x	x	x	x	x	x
COc1ccc(NC(=O)CS(=O)(=O)c2ccccc2Cl)cc1	i	i	i	i	i	x	x	x	x	x	x
Cc1cc(N(CCO)CCO)ccc1N=Nc1cc(F)ccc1F	-7.02*	i	i	i	i	x	x	x	x	62.9%*	i	TRPC4 sel inh 2=62.5%*;TRPC4 spec=-21.8%*;HEK293 MPD ctr 2-1=i;HEK293 MPD ctr-1=-454.0%*
N/C(=N\NC(=O)c1cccs1)c1cc2cc(Cl)ccc2oc1=O	i	i	i	i	i	x	x	x	x	x	x
Cc1cc(S(=O)(=O)N2CCCCC2)ccc1OCC(=O)Nc1ccccc1	i	i	i	i	i	x	x	x	x	x	x
CCOC(=O)c1cc2[nH]c3ccccc3c2[n+](-c2ccc([N+](=O)[O-])cc2)c1C	-7.6*	i	i	i	i	-275.0%*	i	-49.5%*	56.0%*	60.0%*	i
NCCCCCc1nnc(SC/C=C/c2ccccc2)o1	-5.55*	i	i	i	i	101.5%*	i	17.5%*	i	i	x
COc1ccc(-c2sc(Nc3ccccc3)n[n+]2-c2ccc(F)cc2)c(C)c1C	-5.38*	i	i	i	i	i	i	i	63.0%*	i	i
CCc1nc(N=C(N)N)nc2ccccc12	i	i	i	i	i	x	x	x	x	x	x
Oc1c(C=C2N=c3ccccc3=N2)sc(=S)n1-c1ccccc1	i	i	i	i	i	x	x	x	x	x	x
COc1ccc(-c2csc(NC(=O)CN3C(=O)C4CC=CCC4C3=O)n2)cc1OC (stereo not given)	i	i	i	i	i	x	x	x	x	x	x
CN1CCN(c2nc(-c3ccccn3)nc3ccccc23)CC1	-15.7*	i	i	i	i	-427.5%*	81.5%*	-69.5%*	72.0%*	73.5%*	i
COc1ccc(Cl)cc1NC(=O)c1nnn(CC(=O)Nc2ccc(C)c(C)c2)c1N	i	i	i	i	i	x	x	x	x	x	x
Cc1ccc(SCC(=O)Nc2ccc(N3CCN(C)CC3)c(F)c2)c(C)c1	-7.11*	i	i	i	i	x	x	x	x	i	i	TRPC4 sel inh 2=72.0%*;TRPC4 spec=-9.4%*;HEK293 MPD ctr 2-1=i;HEK293 MPD ctr-1=i
CC12CNCC(C)(CN(C(c3ccccc3)c3ccccc3)C1)C2	-5.6*	i	i	i	i	181.5%*	i	76.5%*	90.0%*	i	x
Cc1cc(C)c(C#N)c(SCC(=O)C2CC2)n1	i	i	i	i	i	x	x	x	x	x	x
